What is called IC50 is the concentration that gives 50% inhibition. A high value points to a need for much substance.

Test [1] relates to Eimeria tenella. Kind of test: Antiparasitic activity against Eimeria tenella at 50 ppm administered orally through feed after 7 days. The test is classed as functional. The procedure, abridged: (§1)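 Each compound was given orally in the feed, and its anticoccidial activity was ranked in a seven-day efficacy model. Each Eimeria species got its own quantitative measure.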
For test [2], the target named is cGMP-dependent protein kinase (Eimeria tenella, UniProt Q8MMZ8). Kind of test: Inhibition of Eimeria tenella parasite-specific cGMP-dependent protein kinase.
For test [3], the system named is Eimeria mitis. Kind of test: Antiparasitic activity against Eimeria mitis at 50 ppm administered orally through feed after 7 days. The test is classed as functional. The method in brief: as §1
The subject of test [4] is Eimeria acervulina. Kind of test: Antiparasitic activity against Eimeria acervulina at 50 ppm administered orally through feed after 7 days. The test is classed as functional. The method in brief:
as §1

The subject of test [5] is Eimeria tenella. Kind of test: Antiparasitic activity against Eimeria tenella at 6 ppm administered orally through feed after 7 days. The test is classed as functional. The method in brief:
as §1

Test [6] relates to Eimeria acervulina. Kind of test: Antiparasitic activity against Eimeria acervulina at 6 ppm administered orally through feed after 7 days. The test is classed as functional. The procedure, abridged: as §1
For test [7], the system named is Eimeria maxima. Kind of test: Antiparasitic activity against Eimeria maxima at 6 ppm administered orally through feed after 7 days. The format is functional. The method in brief:
as §1

Test [8] deals with Eimeria mitis. Kind of test: Antiparasitic activity against Eimeria mitis at 6 ppm administered orally through feed after 7 days. The test is classed as functional. The procedure, abridged: as §1
The subject of test [9] is Eimeria maxima. Kind of test: Antiparasitic activity against Eimeria maxima at 50 ppm administered orally through feed after 7 days. The format is functional. The procedure, abridged: as §1

Each structure is given as a SMILES string. Active and inactive are the calls of the source. The calls are words filed in the database; no cut-off is given here. Some results are limits rather than exact numbers.

Sequence of cGMP-dependent protein kinase (Q8MMZ8 whole entry): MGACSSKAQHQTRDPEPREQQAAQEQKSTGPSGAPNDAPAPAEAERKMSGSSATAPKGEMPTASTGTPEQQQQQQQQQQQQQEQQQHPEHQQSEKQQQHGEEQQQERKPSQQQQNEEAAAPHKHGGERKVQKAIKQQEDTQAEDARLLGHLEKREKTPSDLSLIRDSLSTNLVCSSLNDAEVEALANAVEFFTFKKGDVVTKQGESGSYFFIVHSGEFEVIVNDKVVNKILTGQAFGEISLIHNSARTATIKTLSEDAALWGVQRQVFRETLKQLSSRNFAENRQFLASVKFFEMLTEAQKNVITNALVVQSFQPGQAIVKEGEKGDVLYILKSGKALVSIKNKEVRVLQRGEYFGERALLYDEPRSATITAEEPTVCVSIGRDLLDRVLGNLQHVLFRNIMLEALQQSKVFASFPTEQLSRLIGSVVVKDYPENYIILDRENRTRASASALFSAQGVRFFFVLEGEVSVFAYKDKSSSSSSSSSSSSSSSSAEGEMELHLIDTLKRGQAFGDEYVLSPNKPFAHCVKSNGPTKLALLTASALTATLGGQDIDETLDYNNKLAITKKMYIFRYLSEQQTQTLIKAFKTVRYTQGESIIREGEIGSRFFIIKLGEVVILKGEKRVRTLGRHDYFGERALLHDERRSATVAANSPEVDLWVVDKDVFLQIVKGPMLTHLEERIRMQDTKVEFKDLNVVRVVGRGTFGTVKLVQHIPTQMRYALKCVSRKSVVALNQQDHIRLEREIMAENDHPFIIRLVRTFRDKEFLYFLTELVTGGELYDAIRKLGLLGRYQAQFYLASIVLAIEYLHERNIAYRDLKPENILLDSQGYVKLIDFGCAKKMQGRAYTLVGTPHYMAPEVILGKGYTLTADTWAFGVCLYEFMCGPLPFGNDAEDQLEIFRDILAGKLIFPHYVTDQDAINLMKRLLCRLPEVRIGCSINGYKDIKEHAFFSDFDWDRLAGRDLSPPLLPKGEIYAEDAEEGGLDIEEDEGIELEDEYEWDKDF

For the compound `Fc1ccc(-c2[nH]c3cc(N4CCOCC4)ccc3c2-c2ccncc2)cc1`, the values for the Activity with Eimeria tenella [1], in the test with Eimeria mitis [3] and in the test with Eimeria acervulina [4] were 50%, less than 50% and less than 50%, respectively. The same compound showed an IC50 in test [2] of 9.2 nM.
As to `CN1CCC(c2ccn3c(-c4ccnc(N)n4)c(-c4ccc(F)cc4)nc3c2)CC1`, the Activity is listed as 100% in the test on Eimeria tenella [5], 80% in the test with Eimeria acervulina [6], 100% in the test on Eimeria maxima [7] and 80% in the test with Eimeria mitis [8].
Regarding `CN1CCC(Cc2ccc3c(-c4ccncc4)c(-c4ccc(F)cc4)[nH]c3c2)CC1`, the Activity is reported as less than 50% with Eimeria tenella [1], 50% in the test on Eimeria mitis [3] and less than 50% in the test with Eimeria acervulina [4]. Besides, half-maximal inhibition in [2] (IC50) required 1.6 nM.
For `Fc1ccc(-c2[nH]c3cc(C4CCNCC4)ccc3c2-c2ccncn2)cc1`, the Activity in the test on Eimeria tenella [1], in the test on Eimeria mitis [3], in the test with Eimeria maxima [9] and with Eimeria acervulina [4] was less than 50% each time. The IC50 in test [2] came out at 0.65 nM.
With `CCN1CCC(c2ccc3c(-c4ccncc4)c(-c4ccc(F)cc4)[nH]c3c2)CC1`, the Activity in the test with Eimeria tenella [1] is on record as 50%; in the test on Eimeria mitis [3] it was 80%; in the test with Eimeria maxima [9], 80%; with Eimeria acervulina [4], less than 50%. In test [2], the IC50 was determined as 0.16 nM.
As to `CN1CC(c2ccc3c(-c4ccncc4)c(-c4ccc(F)cc4)[nH]c3c2)C1`, the figures for the Activity with Eimeria tenella [1], with Eimeria mitis [3] and in the test on Eimeria acervulina [4] were 50%, less than 50% and less than 50%, respectively. Besides, the IC50 in test [2] stood at 0.62 nM.
As for `CN1CCN(C(=O)c2ccc3[nH]c(-c4ccc(F)cc4)c(-c4ccncc4)c3c2)CC1`, the figures for the Activity with Eimeria tenella [1] and in the test on Eimeria acervulina [4] were 80% and less than 50%, respectively. In addition, in test [2], the IC50 amounted to 12.7 nM. Moreover, the result with Eimeria mitis [3] was inactive.
`Nc1nccc(-c2c(-c3ccc(F)cc3)[nH]c3cc(C4CCN(CCO)CC4)ccc23)n1`: the Activity in the test with Eimeria tenella [1], in the test on Eimeria maxima [9] and in the test with Eimeria acervulina [4] was less than 50% in each case. This compound yielded an IC50 in test [2] of 0.3 nM.
For the compound `Nc1nccc(-c2c(-c3ccc(F)cc3)[nH]c3cc(C4CCNCC4)ccc23)n1`, the Activity in the test on Eimeria tenella [1], in the test on Eimeria maxima [9] and in the test with Eimeria acervulina [4] was less than 50% each time. Moreover, the IC50 in test [2] came to 0.21 nM.
Consider `OCCN1CCC(c2ccc3c(-c4ccncc4)c(-c4ccc(F)cc4)[nH]c3c2)CC1`, for which the Activity in the test with Eimeria tenella [1] is 50%; with Eimeria mitis [3], 80%; in the test on Eimeria maxima [9], less than 50%; with Eimeria acervulina [4] it was 80%. Further, the IC50 in test [2] amounted to 0.1 nM.
Regarding `CN1CCC(c2ccc3c(-c4ccncc4)c(-c4ccc(F)cc4)[nH]c3c2)CC1`, the Activity was determined as 50% in the test on Eimeria tenella [1], 99% with Eimeria mitis [3], 50% in the test with Eimeria maxima [9] and 99% with Eimeria acervulina [4]. Also, the midpoint of inhibition in [2], the IC50, lay at 0.15 nM.
On to `OCCN1CCC(c2ccc3c(-c4ccncn4)c(-c4ccc(F)cc4)[nH]c3c2)CC1`, for which the Activity with Eimeria tenella [1] was 99%; in the test on Eimeria mitis [3], 100%; in the test on Eimeria maxima [9] it was less than 50%; in the test on Eimeria acervulina [4], 50%. The compound also showed an IC50 in test [2] of 0.8 nM.
For the compound `CN1CCN(Cc2ccc3c(-c4ccncc4)c(-c4ccc(F)cc4)[nH]c3c2)CC1`, the Activity is on record as 80% with Eimeria tenella [1], less than 50% with Eimeria mitis [3] and less than 50% in the test with Eimeria acervulina [4]. In test [2], this compound showed an IC50 of 8.9 nM.
Turning to `Fc1ccc(-c2[nH]c3cc(C4CCNCC4)ccc3c2-c2ccncc2)cc1`, the Activity with Eimeria tenella [1], with Eimeria mitis [3], in the test with Eimeria maxima [9] and with Eimeria acervulina [4] was less than 50% throughout. Moreover, the IC50 in test [2] amounted to 0.15 nM.
For `CN1CCC(c2ccc3c(-c4ccnc(N)n4)c(-c4ccc(F)cc4)[nH]c3c2)CC1`, the Activity with Eimeria tenella [1] is 80%; in the test on Eimeria maxima [9], less than 50%; in the test on Eimeria acervulina [4], less than 50%. The compound further came in with an IC50 in [2] of 0.22 nM.
`CN1CCN(c2ccc3c(-c4ccncc4)c(-c4ccc(F)cc4)[nH]c3c2)CC1`: the Activity in the test with Eimeria tenella [1], in the test with Eimeria mitis [3] and in the test with Eimeria acervulina [4] was less than 50% each time.
Consider `CN1CCC(c2ccc3c(-c4ccncn4)c(-c4ccc(F)cc4)[nH]c3c2)CC1`, for which the Activity in the test with Eimeria tenella [1] is on record as less than 50%; in the test on Eimeria mitis [3] it was 50%; in the test with Eimeria maxima [9], less than 50%; in the test on Eimeria acervulina [4], 99%. The same compound came in with an IC50 in test [2] of 0.4 nM.
